Test results reported in ChEMBL document CHEMBL1687785, “ampG gene of Pseudomonas aeruginosa and its role in β-lactamase expression” (2010).
≈ marks a conversion by molar mass, not a printed value.

Key:
Assay type in all cases: functional
Pseudomonas aeruginosa [1] = assay: Antimicrobial activity against ampD, ampDh2, ampDh3 and ampG deficient Pseudomonas aeruginosa PAO1 harboring pUCP24 conferring resistance to gentamycin after 16 to 20 hrs by broth microdilution method in presence of 120 uM carbonyl cyanide m-chlorophenyl-hydrazone
Outline: (§1)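 CLSI broth microdilution in Mueller-Hinton broth with serial antibiotic dilutions. CCCP was added from a 10 mM DMSO stock to 120 μM final, then the bacterial culture was added as inoculum (about 10^4 cells from OD600 0.5 starter cultures). MIC was the lowest concentration preventing growth after 16 to 20 h at 37°C, run in triplicate.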

Pseudomonas aeruginosa [2] = assay: Antimicrobial activity against ampG deficient Pseudomonas aeruginosa PAK harboring pUCP24 conferring resistance to gentamycin after 16 to 20 hrs by broth microdilution method in presence of 120 uM carbonyl cyanide m-chlorophenyl-hydrazone; outline: as §1
Pseudomonas aeruginosa [3] = assay: Antimicrobial activity against ampG deficient Pseudomonas aeruginosa PAO1 harboring pZY0901 conferring resistance to gentamycin after 16 to 20 hrs by broth microdilution method in presence of 120 uM carbonyl cyanide m-chlorophenyl-hydrazone; outline: as §1
Pseudomonas aeruginosa [4] = assay: Antimicrobial activity against Pseudomonas aeruginosa isolate 4 obtained from cystic fibrosis patients after 16 to 20 hrs by broth microdilution method in presence of 120 uM carbonyl cyanide m-chlorophenyl-hydrazone; outline: as §1
Pseudomonas aeruginosa [5] = assay: Antimicrobial activity against ampG deficient Pseudomonas aeruginosa PAK harboring pZY0901 conferring resistance to gentamycin after 16 to 20 hrs by broth microdilution method
Outline: (§2)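 CLSI broth microdilution in Mueller-Hinton broth, serial 2-fold antibiotic dilutions. Inoculum about 10^4 cells per well, taken from starter cultures grown to OD600 0.5. MIC was the lowest antibiotic concentration preventing growth after 16 to 20 h at 37°C. Each MIC was determined in triplicate.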

Pseudomonas aeruginosa [6] = assay: Antimicrobial activity against ampGh1 deficient Pseudomonas aeruginosa PAK after 16 to 20 hrs by broth microdilution method; outline: as §2
Pseudomonas aeruginosa [7] = assay: Antimicrobial activity against Pseudomonas aeruginosa PAK after 16 to 20 hrs by broth microdilution method in presence of 120 uM carbonyl cyanide m-chlorophenyl-hydrazone
Outline: (§3)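 CLSI broth microdilution in Mueller-Hinton broth with CCCP added from a 10 mM DMSO stock to 120 μM final, alongside 2-fold serial antibiotic dilutions. Inoculum from starter cultures grown to OD600 0.5. MIC is the lowest concentration preventing growth after 16-20 h at 37°C. Triplicate.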

Pseudomonas aeruginosa [8] = assay: Antimicrobial activity against Pseudomonas aeruginosa isolate 17 obtained from cystic fibrosis patients after 16 to 20 hrs by broth microdilution method; outline: as §2
Pseudomonas aeruginosa [9] = assay: Antimicrobial activity against ampG deficient Pseudomonas aeruginosa PAO1 harboring pUCP24 conferring resistance to gentamycin after 16 to 20 hrs by broth microdilution method in presence of 120 uM carbonyl cyanide m-chlorophenyl-hydrazone; outline: as §1
Pseudomonas aeruginosa [10] = assay: Antimicrobial activity against Pseudomonas aeruginosa isolate 9 obtained from cystic fibrosis patients after 16 to 20 hrs by broth microdilution method in presence of 120 uM carbonyl cyanide m-chlorophenyl-hydrazone; outline: as §1
Pseudomonas aeruginosa [11] = assay: Antimicrobial activity against Pseudomonas aeruginosa isolate 6 obtained from cystic fibrosis patients after 16 to 20 hrs by broth microdilution method; outline: as §2
Escherichia coli [12] = assay: Antimicrobial activity against gentamycin resistant Escherichia coli SNO301-1 harboring pEC1C carrying ampC, ampR from Enterobacter cloacae after 16 to 20 hrs by broth microdilution method
Outline: (§4)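 CLSI broth microdilution: serial 2-fold β-lactam dilutions in Mueller-Hinton broth, inoculum about 10^4 cells from starter cultures at OD600 0.5; MIC read as lowest concentration preventing growth after 16 to 20 h at 37°C; triplicate determinations.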

Pseudomonas aeruginosa [13] = assay: Antimicrobial activity against Pseudomonas aeruginosa isolate 7 obtained from cystic fibrosis patients after 16 to 20 hrs by broth microdilution method in presence of 120 uM carbonyl cyanide m-chlorophenyl-hydrazone; outline: as §1
Pseudomonas aeruginosa [14] = assay: Antimicrobial activity against Pseudomonas aeruginosa isolate 10 obtained from cystic fibrosis patients after 16 to 20 hrs by broth microdilution method
Outline: (§5)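 CLSI broth microdilution: 2-fold serial antibiotic dilutions in Mueller-Hinton broth, inoculated with about 10^4 cells per 100 μl from starter cultures grown to OD600 0.5. MIC is the lowest concentration preventing growth after 16-20 h at 37°C. Triplicate.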

Pseudomonas aeruginosa [15] = assay: Antimicrobial activity against ampG, ampGh1 deficient Pseudomonas aeruginosa PAO1 after 16 to 20 hrs by broth microdilution method in presence of 120 uM carbonyl cyanide m-chlorophenyl-hydrazone; outline: as §1
Pseudomonas aeruginosa [16] = assay: Antimicrobial activity against ampD, ampDh2, ampDh3 and ampG deficient Pseudomonas aeruginosa PAO1 harboring pUCP24 conferring resistance to gentamycin after 16 to 20 hrs by broth microdilution method; outline: as §2
Pseudomonas aeruginosa [17] = assay: Antimicrobial activity against Pseudomonas aeruginosa isolate 15 obtained from cystic fibrosis patients after 16 to 20 hrs by broth microdilution method in presence of 120 uM carbonyl cyanide m-chlorophenyl-hydrazone; outline: as §3
Pseudomonas aeruginosa [18] = assay: Antimicrobial activity against Pseudomonas aeruginosa isolate 12 obtained from cystic fibrosis patients after 16 to 20 hrs by broth microdilution method; outline: as §5
Pseudomonas aeruginosa [19] = assay: Antimicrobial activity against Pseudomonas aeruginosa isolate 16 obtained from cystic fibrosis patients after 16 to 20 hrs by broth microdilution method in presence of 120 uM carbonyl cyanide m-chlorophenyl-hydrazone; outline: as §3
Pseudomonas aeruginosa [20] = assay: Antimicrobial activity against Pseudomonas aeruginosa isolate 13 obtained from cystic fibrosis patients after 16 to 20 hrs by broth microdilution method; outline: as §5
Pseudomonas aeruginosa [21] = assay: Antimicrobial activity against Pseudomonas aeruginosa isolate 5 obtained from cystic fibrosis patients after 16 to 20 hrs by broth microdilution method in presence of 120 uM carbonyl cyanide m-chlorophenyl-hydrazone; outline: as §1
Pseudomonas aeruginosa [22] = assay: Antimicrobial activity against Pseudomonas aeruginosa isolate 3 obtained from cystic fibrosis patients after 16 to 20 hrs by broth microdilution method; outline: as §2
Pseudomonas aeruginosa [23] = assay: Antimicrobial activity against Pseudomonas aeruginosa isolate 1 obtained from cystic fibrosis patients after 16 to 20 hrs by broth microdilution method in presence of 120 uM carbonyl cyanide m-chlorophenyl-hydrazone; outline: as §3
Escherichia coli [24] = assay: Antimicrobial activity against tetracycline resistant Escherichia coli SNO301-1 harboring pEC1C carrying ampC, ampR from Enterobacter cloacae after 16 to 20 hrs by broth microdilution method; outline: as §4
Pseudomonas aeruginosa [25] = assay: Antimicrobial activity against ampG deficient Pseudomonas aeruginosa PAK after 16 to 20 hrs by broth microdilution method; outline: as §2
Pseudomonas aeruginosa [26] = assay: Antimicrobial activity against Pseudomonas aeruginosa isolate 18 obtained from cystic fibrosis patients after 16 to 20 hrs by broth microdilution method; outline: as §2
Pseudomonas aeruginosa [27] = assay: Antimicrobial activity against ampD, ampDh2, ampDh3 and ampGh1 deficient Pseudomonas aeruginosa PAO1 after 16 to 20 hrs by broth microdilution method in presence of 120 uM carbonyl cyanide m-chlorophenyl-hydrazone; outline: as §1
Pseudomonas aeruginosa [28] = assay: Antimicrobial activity against Pseudomonas aeruginosa PAO1 after 16 to 20 hrs by broth microdilution method; outline: as §5
Pseudomonas aeruginosa [29] = assay: Antimicrobial activity against ampD, ampDh2, ampDh3 and ampG deficient Pseudomonas aeruginosa PAO1 harboring pZY0901 conferring resistance to gentamycin after 16 to 20 hrs by broth microdilution method; outline: as §2
Pseudomonas aeruginosa [30] = assay: Antimicrobial activity against Pseudomonas aeruginosa isolate 2 obtained from cystic fibrosis patients after 16 to 20 hrs by broth microdilution method in presence of 120 uM carbonyl cyanide m-chlorophenyl-hydrazone; outline: as §1
Pseudomonas aeruginosa [31] = assay: Antimicrobial activity against Pseudomonas aeruginosa isolate 13 obtained from cystic fibrosis patients after 16 to 20 hrs by broth microdilution method in presence of 120 uM carbonyl cyanide m-chlorophenyl-hydrazone; outline: as §3

CC1(C)S[C@@H]2[C@H](NC(=O)[C@H](N)c3ccccc3)C(=O)N2[C@H]1C(=O)O [AMPICILLIN]
MIC (Pseudomonas aeruginosa [1]): 16 µg/mL
MIC (Pseudomonas aeruginosa [2]): 32 µg/mL
MIC (Pseudomonas aeruginosa [3]): 512 µg/mL
MIC (Pseudomonas aeruginosa [4]): 512 µg/mL
MIC (Pseudomonas aeruginosa [5]): 512 µg/mL (≈ 1470 µM)
MIC (Pseudomonas aeruginosa [6]): 512 µg/mL (≈ 1470 µM)
MIC (Pseudomonas aeruginosa [7]): 256 µg/mL
MIC (Pseudomonas aeruginosa [8]): 512 µg/mL (≈ 1470 µM)
MIC (Pseudomonas aeruginosa [9]): 32 µg/mL
MIC (Pseudomonas aeruginosa [10]): 8 µg/mL
MIC (Pseudomonas aeruginosa [11]): > 1020 µg/mL
MIC (Escherichia coli [12]): 1020 µg/mL (≈ 2930 µM)
MIC (Pseudomonas aeruginosa [13]): 8 µg/mL
MIC (Pseudomonas aeruginosa [14]): > 1020 µg/mL
MIC (Pseudomonas aeruginosa [15]): 32 µg/mL
MIC (Pseudomonas aeruginosa [16]): 16 µg/mL (≈ 45.8 µM)
MIC (Pseudomonas aeruginosa [17]): 8 µg/mL
MIC (Pseudomonas aeruginosa [18]): > 1020 µg/mL
MIC (Pseudomonas aeruginosa [19]): 8 µg/mL
MIC (Pseudomonas aeruginosa [20]): > 1020 µg/mL
MIC (Pseudomonas aeruginosa [21]): 512 µg/mL
MIC (Pseudomonas aeruginosa [22]): 64 µg/mL (≈ 183 µM)
MIC (Pseudomonas aeruginosa [23]): 512 µg/mL
MIC (Escherichia coli [24]): 16 µg/mL (≈ 45.8 µM)
MIC (Pseudomonas aeruginosa [25]): 32 µg/mL (≈ 91.6 µM)
MIC (Pseudomonas aeruginosa [26]): 256 µg/mL (≈ 733 µM)
MIC (Pseudomonas aeruginosa [27]): 64 µg/mL
MIC (Pseudomonas aeruginosa [28]): 256 µg/mL (≈ 733 µM)
MIC (Pseudomonas aeruginosa [29]): 1020 µg/mL (≈ 2930 µM)
MIC (Pseudomonas aeruginosa [30]): 256 µg/mL
MIC (Pseudomonas aeruginosa [31]): 8 µg/mL
